The results in this text go back to ChEMBL document CHEMBL1126608.

SMILES strings stand for the structures. Some results are limits rather than exact numbers.

Assay [1] concerns the target Muscarinic acetylcholine receptor M3 (Cavia porcellus) (UniProt Q8VH26). Nature of the assay: Antagonist activity against muscarinic M3 receptor from guinea pig ileum. The class given is functional, tissue-based. A digest of the protocol:
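Longitudinal guinea pig ileum strips suspended in oxygenated Krebs buffer; carbachol concentration-response curves with or without at least three increasing antagonist concentrations (5-min preincubation). Contraction as % of maximal carbachol response without antagonist.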

Assay [2] concerns the target T1, Muscarinic acetylcholine receptor M2 (Homo sapiens) (UniProt P08172).
T1 sequence (whole entry): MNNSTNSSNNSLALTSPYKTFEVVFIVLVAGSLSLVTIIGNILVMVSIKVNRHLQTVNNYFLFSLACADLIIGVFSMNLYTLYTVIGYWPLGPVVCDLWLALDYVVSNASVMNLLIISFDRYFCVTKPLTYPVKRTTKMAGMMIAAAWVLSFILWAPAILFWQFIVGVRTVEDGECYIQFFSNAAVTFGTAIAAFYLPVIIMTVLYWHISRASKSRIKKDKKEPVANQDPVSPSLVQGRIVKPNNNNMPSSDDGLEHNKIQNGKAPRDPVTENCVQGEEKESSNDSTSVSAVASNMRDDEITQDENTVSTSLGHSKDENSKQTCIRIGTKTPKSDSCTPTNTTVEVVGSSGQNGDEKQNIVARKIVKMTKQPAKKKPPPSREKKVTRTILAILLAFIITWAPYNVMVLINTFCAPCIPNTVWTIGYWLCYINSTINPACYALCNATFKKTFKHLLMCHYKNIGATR
Nature of the assay: Antagonist activity against muscarinic M2 receptor from guinea pig atria. The class given is functional. Conditions: Cavia porcellus; target entry is the homologue from another species. The method, boiled down: (§1)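 Isolated guinea pig right atria in Krebs-Henseleit buffer; cumulative carbachol concentration-rate response curves before and after at least three increasing antagonist concentrations (5-min preincubation). Responses as % of maximal carbachol-induced rate inhibition without antagonist.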

The target in assay [3] is T2, Muscarinic acetylcholine receptor (Homo sapiens) (UniProt P20309+P08173+P11229+P08172+P08912). Conditions: Cavia porcellus.
For assay [4], the target named is T2, Muscarinic acetylcholine receptor (Homo sapiens). Nature of the assay: In vivo antimuscarinic activity to decrease carbachol-stimulated salivation in guinea pig. The format is functional, organism-based. Conditions: Cavia porcellus; target entry is the homologue from another species. The method, boiled down:
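Guinea pigs dosed sc with various antagonist doses; 30 min later carbachol 0.1 mg/kg ip; ability to respond to agonist scored 5-10 min afterwards.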

Assay [5] addresses T1, Muscarinic acetylcholine receptor M2 (Homo sapiens). The experiment in a line: Antagonist activity against muscarinic M2 receptor from guinea pig atria; Non competitive. To be noted: Cavia porcellus; filed as antagonist; target entry is the homologue from another species. The format is functional. The method, boiled down: as §1
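Wherever ID50 is given: in vivo guinea pig assay: antimuscarinic effect measured as reduced salivation after carbachol stimulation.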

Chain of Muscarinic acetylcholine receptor M3 (Cavia porcellus) (Q8VH26 1-587): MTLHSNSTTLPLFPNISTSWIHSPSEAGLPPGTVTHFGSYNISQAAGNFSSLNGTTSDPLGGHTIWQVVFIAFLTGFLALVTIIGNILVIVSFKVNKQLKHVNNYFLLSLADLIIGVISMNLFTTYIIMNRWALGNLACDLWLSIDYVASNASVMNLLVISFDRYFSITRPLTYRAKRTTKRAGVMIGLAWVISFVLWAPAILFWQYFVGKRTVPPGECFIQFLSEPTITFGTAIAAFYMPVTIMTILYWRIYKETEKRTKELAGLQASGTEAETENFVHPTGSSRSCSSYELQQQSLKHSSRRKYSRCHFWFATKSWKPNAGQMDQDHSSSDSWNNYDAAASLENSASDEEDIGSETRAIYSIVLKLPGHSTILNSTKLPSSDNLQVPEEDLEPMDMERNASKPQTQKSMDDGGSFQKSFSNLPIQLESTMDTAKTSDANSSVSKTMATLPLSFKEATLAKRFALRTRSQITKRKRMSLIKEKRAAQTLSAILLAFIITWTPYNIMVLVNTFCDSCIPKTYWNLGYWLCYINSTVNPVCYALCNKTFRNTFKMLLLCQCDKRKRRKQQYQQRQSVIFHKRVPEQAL

The Kb is the affinity of an antagonist, worked out from how it opposes an agonist. As for `O=C(CN1CCN(c2ccc([N+](=O)[O-])cc2)CC1)C(O)(c1ccccc1)C1CCC1` (stereo not given), the antagonist dissociation constant (Kb) in assay [1] and in assay [2] was more than 10 µM throughout.
Take `O=C(CN1CCN(Cc2ccccc2)CC1)C(O)(c1ccccc1)C1CC1` (stereo not given): the Kb in assay [1] was 0.024 µM; in assay [2], 0.225 µM. For the same compound, in assay [3], the ID50 came out at 9.9 mg/kg.
For the compound `O=C(CN1CCC(O)CC1)C(O)(c1ccccc1)C1CCC1` (stereo not given), the Kb worked out at 0.472 µM in assay [1] and 2.34 µM in assay [2].
For `O=C(CN1CCC(N2CCCC2)CC1)C(O)(c1ccccc1)C1CCCCC1` (stereo not given) the same measures were 0.349 µM and 4.51 µM.
As a reminder, the ED50 is the dose that gives a 50% effect, or the effect in half of the subjects. Consider `C=C(C)CN1CCN(CC(=O)C(O)(c2ccccc2)C2CCC2)CC1` (stereo not given), for which the antagonist equilibrium constant (Kb) amounted to 0.1 µM in assay [1] and 0.551 µM in assay [2]. This compound displayed a 50% effective dose (ED50) in assay [4] of 17 mg/kg.
With `C=CCN1CCN(CC(=O)C(O)(c2ccccc2)C2CCC2)CC1` (stereo not given), the antagonist dissociation constant (Kb) in assay [1] was 0.06 µM; in assay [2], 0.299 µM. The same compound displayed an ID50 in assay [3] of 20.4 mg/kg.
The corresponding values for `O=C(CN1CCN(Cc2cccs2)CC1)C(O)(c1ccccc1)C1CCC1` (stereo not given) are 0.0438 µM, 0.491 µM and 25 mg/kg.
Turning to `O=C(CN1CCN(Cc2ccco2)CC1)C(O)(c1ccccc1)C1CCC1` (stereo not given), the antagonist dissociation constant (Kb) in assay [1] was 0.75 µM; in assay [2] it was more than 30 µM.
In the case of `O=C(CN1CCN(CCO)CC1)C(O)(c1ccccc1)C1CCC1` (stereo not given), the antagonist dissociation constant (Kb) in assay [1] was found to be 0.185 µM; in assay [2], 2.35 µM. This compound also gave an ID50 in assay [3] of 4.93 mg/kg.
For the compound `O=C(CN1CCNCC1)C(O)(c1ccccc1)C1CCC1` (stereo not given), the values for the Kb in assay [1] and in assay [2] were 0.087 µM and 0.94 µM, respectively. Also, the ID50 in assay [3] came out at 1.65 mg/kg.
For `O=C(CN1CCN(C/C=C\c2ccccc2)CC1)C(O)(c1ccccc1)C1CCC1` (stereo not given) the same measures were 0.00992 µM, 0.0023 µM and 1.2 mg/kg.
As for `COc1cccc(CN2CCN(CC(=O)C(O)(c3ccccc3)C3CCC3)CC2)c1` (stereo not given), the Kb in assay [1] stood at 0.017 µM; in assay [2], 0.136 µM.
The corresponding values for `Cc1ccccc1CN1CCN(CC(=O)C(O)(c2ccccc2)C2CCC2)CC1` (stereo not given) are 0.199 µM and more than 1 µM.
The corresponding values for `CCOc1ccccc1N1CCN(CC(=O)C(O)(c2ccccc2)C2CCC2)CC1` (stereo not given) are more than 10 µM and more than 10 µM.
`COc1ccc(CN2CCN(CC(=O)C(O)(c3ccccc3)C3CCC3)CC2)cc1` (stereo not given): the Kb in assay [1] amounted to 0.0279 µM; in assay [2], 0.263 µM. For the same compound, in assay [3], the ID50 was determined as 10.8 mg/kg.
The corresponding values for `N#CCN1CCN(CC(=O)C(O)(c2ccccc2)C2CCC2)CC1` (stereo not given) are 2.71 µM, more than 30 µM and 35.7 mg/kg.
The corresponding values for `O=C(CN1CCN(Cc2ccccc2)CC1)C(O)(c1ccccc1)C1CCCC1` (stereo not given) are 0.0026 µM, 0.078 µM and 0.24 mg/kg.
`CCOC(=O)N1CCN(CC(=O)C(O)(c2ccccc2)C2CCCCC2)CC1` (stereo not given): the antagonist dissociation constant (Kb) is more than 10 µM in assay [1] and more than 30 µM in assay [2].
Turning to `CN1CCN(CC(=O)C(O)(c2ccccc2)C2CCCCC2)CC1` (stereo not given), the results for the antagonist equilibrium constant (Kb) in assay [1] and in assay [2] were 0.015 µM and 0.21 µM, respectively. This compound came in with a median effective dose (ED50) in assay [4] of 1.84 mg/kg.
For the compound `CC(C)=CCN1CCN(CC(=O)C(O)(c2ccccc2)C2CCC2)CC1` (stereo not given), the Kb was found to be 0.022 µM in assay [1] and 0.305 µM in assay [2]. The compound further showed an ID50 in assay [3] of 4.9 mg/kg.
For `C=CCN1CCN(CC(=O)C(O)(c2ccccc2)C2CCCCC2)CC1` (stereo not given) the same measures were 0.0256 µM, 0.425 µM and 21 mg/kg.
Consider `O=C(CN1CCN(c2ccccc2)CC1)C(O)(c1ccccc1)C1CCC1` (stereo not given), for which the Kb in assay [1] was 0.624 µM; in assay [2] it was more than 30 µM.
Regarding `O=C(CN1CCN(Cc2ccccc2)CC1)C(O)(c1ccccc1)C1CCCCC1` (stereo not given), the Kb in assay [1] came out at 0.012 µM; in assay [2], 0.282 µM. Moreover, in assay [3], the ID50 amounted to 4.38 mg/kg.
For `CN1CCN(CC(=O)C(O)(c2ccccc2)C2CCC2)CC1` (stereo not given) the same measures were 0.013 µM, 0.079 µM and 0.72 mg/kg.
The corresponding values for `O=C(CN1CCN(Cc2ccccc2)CC1)C(O)(c1ccccc1)c1ccccc1` are 0.006 µM, 1.46 µM and more than 100 mg/kg.
As for `CC(C)CC(O)(C(=O)CN1CCN(Cc2ccccc2)CC1)c1ccccc1` (stereo not given), the Kb was 0.171 µM in assay [1] and more than 3 µM in assay [2]. Also, the ID50 in assay [3] amounted to 43.4 mg/kg.
As to `O=C(CN1CCN(Cc2ccc([N+](=O)[O-])cc2)CC1)C(O)(c1ccccc1)C1CCC1` (stereo not given), the antagonist dissociation constant (Kb) came to 0.105 µM in assay [1] and 2.69 µM in assay [2]. The same compound showed an ID50 in assay [3] of 21 mg/kg.
As for `O=C(CN1CCN(Cc2ccc3c(c2)OCO3)CC1)C(O)(c1ccccc1)C1CCC1` (stereo not given), the antagonist equilibrium constant (Kb) in assay [1] was 0.008 µM; in assay [2], 0.045 µM. The ED50 in assay [4] amounted to 4 mg/kg.
In the case of `O=C(CN1CCN(Cc2cccc(Cl)c2)CC1)C(O)(c1ccccc1)C1CCC1` (stereo not given), the antagonist dissociation constant (Kb) amounted to 0.027 µM in assay [1] and 0.38 µM in assay [2]. This compound also came in with an ID50 in assay [3] of 8.3 mg/kg.
The corresponding values for `CCCN1CCN(CC(=O)C(O)(c2ccccc2)C2CCC2)CC1` (stereo not given) are 0.673 µM, 1.19 µM and 31.1 mg/kg.
Take `CN(C)CCNCC(=O)C(O)(c1ccccc1)C1CCCCC1` (stereo not given): the Kb in assay [1] is 0.0055 µM; in assay [2], 0.216 µM. The compound also displayed a median effective dose (ED50) in assay [4] of 0.13 mg/kg.
Turning to `O=C(CN1CCN(CC(=O)C(O)(c2ccccc2)C2CCC2)CC1)C(O)(c1ccccc1)C1CCC1` (stereo not given), the Kb in assay [1] is 0.207 µM; in assay [2], more than 1 µM.
Take `Cc1ccc(CN2CCN(CC(=O)C(O)(c3ccccc3)C3CCC3)CC2)cc1` (stereo not given): the figures for the antagonist dissociation constant (Kb) in assay [1] and in assay [2] were 0.011 µM and 0.082 µM, respectively. This compound also yielded an ID50 in assay [3] of 8.4 mg/kg.
`COc1ccccc1N1CCN(CC(=O)C(O)(c2ccccc2)C2CCC2)CC1` (stereo not given): the antagonist equilibrium constant (Kb) in assay [1] and in assay [2] was more than 10 µM in each case.
Turning to `O=C(CN1CCN(C(c2ccccc2)c2ccccc2)CC1)C(O)(c1ccccc1)C1CCC1` (stereo not given), the Kb in assay [1] was more than 10 µM; in assay [2], more than 100 µM.
With `O=C(CN1CCN(Cc2ccc(Cl)cc2)CC1)C(O)(c1ccccc1)C1CCC1` (stereo not given), the antagonist dissociation constant (Kb) stood at 0.016 µM in assay [1] and 0.515 µM in assay [2]. In assay [3], this compound had an ID50 of 9.8 mg/kg.
For `O=C(CN1CCN(Cc2ccccc2Cl)CC1)C(O)(c1ccccc1)C1CCC1` (stereo not given), the Kb in assay [1] is 0.056 µM; in assay [2] it was more than 10 µM.
Turning to `O=C(CN1CCN(CCO)CC1)C(O)(c1ccccc1)C1CCCCC1` (stereo not given), the figures for the Kb in assay [1] and in assay [2] were 0.053 µM and 0.53 µM, respectively. In assay [4], this compound had an ED50 of more than 10 mg/kg.
Turning to `O=C(CN1CCN(CC(=O)C(O)(c2ccccc2)C2CCC2)CC1)N1CCCC1` (stereo not given), the antagonist dissociation constant (Kb) in assay [1] is 0.21 µM; in assay [2], more than 3 µM.
For the compound `C=CCCN1CCN(CC(=O)C(O)(c2ccccc2)C2CCC2)CC1` (stereo not given), the Kb entry in assay [5] was “Non-competitive antagonist”; in assay [1], 0.0356 µM. In assay [3], this compound displayed an ID50 of 27.2 mg/kg.
As for `C#CCN1CCN(CC(=O)C(O)(c2ccccc2)C2CCCCC2)CC1` (stereo not given), the values for the Kb in assay [1] and in assay [2] were 0.26 µM and 5.67 µM, respectively.
As to `O=C(CN1CCN(C2CCC2)CC1)C(O)(c1ccccc1)C1CCC1` (stereo not given), the values for the Kb in assay [1] and in assay [2] were 0.23 µM and 1.8 µM, respectively. The compound also registered an ID50 in assay [3] of 18.3 mg/kg.
`O=C(CN1CCN(CCc2ccccc2)CC1)C(O)(c1ccccc1)C1CCC1` (stereo not given): the antagonist equilibrium constant (Kb) in assay [1] was 0.302 µM; in assay [2] it was more than 1 µM.
Regarding `O=C(CN1CCC(N2CCCC2)CC1)C(O)(c1ccccc1)C1CCC1` (stereo not given), the Kb in assay [1] is more than 10 µM; in assay [2], 2.44 µM.
